# Screens as filed in PubChem BioAssay.
# Shown are actives, neighbours in structure and some others; about 3.5% of the full set was active somewhere.
# RGS4 pot – potentiators or activators of RGS4. HEK293 M3R/inducible RGS4, carbachol calcium flux Fluo4; stronger effect = lower value. B-score at 10 µM. 310,000 compounds, 0.92% hits. AID 463111;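 active = B-score of the integrated calcium signal more than 4 SD below the library mean, with starting fluorescence not abnormally high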;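 note: negative B-score means reduced calcium response which marks RGS4 activation or potentiation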
#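 Material: Inducible-RGS4 HEK293 cells carrying M3 receptor; also added: carbachol at ECmax as muscarinic agonist stimulus; incubation: compound preincubation 20 min at room temperature before agonist; signal: Fluo4-AM (2 µM) calcium-flux fluorescence, kinetic read; measure: integrated calcium ratio converted to B score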
# MrgX1 allo act – allosterically activates human MrgX1 receptor signaling. MrgX1-HEK293, Fluo-4 calcium flux, FDSS; stronger effect = higher value. B-score at 10 µM. 310,000 compounds, 0.63% hits. AID 588675;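 active = plate-corrected calcium response at least 3 library SD above typical, normal starting fluorescence, not activating the receptor alone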;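 note: compound read alongside a low EC10 to EC30 dose of BAM8-22 agonist; peak minus trough fluorescence over baseline measured at the second addition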
# Target sequence (Q96LB2 whole entry, looked up): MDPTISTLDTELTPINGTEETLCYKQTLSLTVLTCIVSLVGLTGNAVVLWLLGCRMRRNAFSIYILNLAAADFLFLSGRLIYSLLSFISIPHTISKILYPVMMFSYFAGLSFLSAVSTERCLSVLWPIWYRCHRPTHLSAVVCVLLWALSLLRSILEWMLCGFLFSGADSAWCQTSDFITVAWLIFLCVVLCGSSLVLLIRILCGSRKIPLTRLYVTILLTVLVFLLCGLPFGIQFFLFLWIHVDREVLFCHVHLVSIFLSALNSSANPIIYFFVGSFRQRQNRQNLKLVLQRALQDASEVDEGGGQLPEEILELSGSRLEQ
# MrgX1 ag – human MrgX1 receptor agonism, primary screen; MrgX1-HEK293 cells, Fluo-4 calcium fluorescence, agonist mode; stronger effect = higher value; B-score at 10 µM; 310,000 compounds, 0.44% hits;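 active = calcium response B-score plate-corrected fluorescence ratio at least 3 library SD, with starting fluorescence B-score inside 5 SD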
#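 Material – MrgX1-expressing HEK293 cells · Input – 15,000 cells seeded per well · Dosing – compound as first of three additions · Times – overnight seeding, then 1 h dark dye loading · Measured by – kinetic Fluo-4 NW fluorescence of intracellular calcium · Read-out – B-scored fluorescence response ratio · Benchmarks – positive and negative control wells on each plate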
# RGS4 block – inhibitors of human RGS4. P49798. AID 463165. 310,000 compounds, 0.45% hits. B-score at 10 µM. HEK293 M3R/RGS4 inducible, Fluo-4 calcium flux; stronger effect = higher value; triggered by carbachol at its EC20;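 active = B-score, a plate-corrected calcium signal, over three deviations above library mean, with baseline fluorescence within five deviations of library mean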;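 note: RGS4 expression induced by doxycycline in cells with stable M3 receptor; B-score is computed from the integrated fluorescence ratio over baseline after carbachol; higher B-score means a larger calcium signal and so more RGS4 inhibition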
# Target sequence (P49798 whole entry, looked up): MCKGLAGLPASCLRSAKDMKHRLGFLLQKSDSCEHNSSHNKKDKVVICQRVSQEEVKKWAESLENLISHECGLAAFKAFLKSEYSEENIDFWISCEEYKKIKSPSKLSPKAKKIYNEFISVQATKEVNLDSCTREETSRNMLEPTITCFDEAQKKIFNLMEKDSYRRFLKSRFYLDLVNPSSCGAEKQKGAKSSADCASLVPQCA
# MrgX1 antag – antagonists of human MrgX1 receptor; Q96LB2; MRGX1-HEK293 calcium flux, Fluo-4, BAM8-22 antagonism; stronger effect = lower value; B-score at 10 µM; 310,000 compounds, 1.3% hits; AID 588676;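 active = calcium-response B-score plate-corrected more than 3 library SD below zero, starting fluorescence within 5 deviations, no agonist response on first addition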;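 note: peak minus trough fluorescence over baseline after final BAM8-22 challenge near maximal dose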
# Active calls of the source: *; i = inactive; . = no result given.
SMILES,RGS4 pot,MrgX1 allo act,MrgX1 ag,RGS4 block,MrgX1 antag
O=C(CN1C(=O)S/C(=C\c2ccccn2)C1=O)Nc1ccccc1,i,i,i,i,i
Cc1ccc(C(=O)/C=C/c2ccccc2)o1,i,i,28*,i,i
CCC1Oc2ccccc2N(CC(=O)NCCCN2CCN(Cc3ccccc3)CC2)C1=O (configuration not stated),i,i,i,i,-5.3*
CSc1ccccc1OCc1cc(C(=O)N2CCc3sccc3C2)no1,-7.8*,i,i,i,i
CCc1ccc2oc(=O)cc(CN3CCOCC3)c2c1,i,i,i,i,i
CCCC1=C([O-])C2N=CC=CC2=[N+](c2ccccn2)C1=O (configuration not stated),i,i,i,i,i
NS(=O)(=O)c1ccc(N/N=C/c2ccncc2)cc1,i,i,i,i,i
CCOc1cc(/C=C2/C(=N)N3C(=NC2=O)SN=C3S(C)(=O)=O)ccc1OC(=O)c1ccco1,i,13*,i,i,i
COc1ccccc1/C=C(/C(=O)OCC(=O)NCc1ccccc1)c1ccccc1,i,i,i,i,-5.5*
N/C(=N\OC(=O)c1cccs1)c1ccc(Cl)cc1,i,i,i,i,-5.8*
Cc1ccc(-c2nc(NC(=O)c3ccc(S(=O)(=O)N(CCC#N)CCC#N)cc3)sc2-c2ccccc2)cc1,i,i,i,i,i
C=CS(=O)(=O)c1ccc(Oc2ccc(S(=O)(=O)C=C)cc2)cc1,i,i,31*,21*,i
O=S1(=O)c2ccccc2N=NN1Cc1ccc(Cl)c(Cl)c1,i,i,29*,i,i
Fc1cccc(Cc2noc(CN3CCCN(C4Cc5ccccc5C4)CC3)n2)c1,-7.5*,i,i,i,i
CC(C)n1c(=S)[nH]c2c1c(=O)[nH]c(=O)n2C,i,i,i,i,i
CC(C)CN=Cc1c(O)c([N+](=O)[O-])cc2oc3c(c12)CCCC3,i,i,i,i,-6.2*
O=C(/C=C/c1ccccc1)Nc1ccc2c(c1)OCCO2,i,i,i,i,-4.6*
CCc1ccc(C(C(=O)NC2CCCC2)N(Cc2cccnc2)C(=O)c2csnn2)cc1 (configuration not stated),i,i,i,i,i
Cc1ccc(C)c(N2C(=N)S/C(=C\c3ccc(-c4ccccc4C(=O)O)o3)C2=O)c1,i,12*,i,i,i
COC(=O)c1ccc(C23CC4(C2)[C@H](CN(C)[C@@H]4c2ccccc2)C3c2ccc(Cl)nc2)cc1 (some centres not stated),-7.1*,i,i,i,i
COc1cccc(CNS(=O)(=O)c2c(C)[nH]c(C)c2C(=O)N2CCCC2)c1,i,i,i,i,i
COc1ccc(NC(=O)CN(C)C(=O)CN2C(=O)C3CCCCC3C2=O)cc1 (configuration not stated),i,i,i,i,i
O=c1[nH][nH]c(-c2ccccc2O)c1C(C[N+](=O)[O-])c1cccc(Cl)c1 (configuration not stated),i,i,i,i,i
CCOc1ccccc1N1CCN(CC(=O)NC(C)c2ccccc2)CC1 (configuration not stated),i,i,i,i,i
NCCCCCc1nnc(SCc2ccc(Cl)c(Cl)c2)o1,-7.1*,i,i,i,i
SMILES,RGS4 pot,MrgX1 allo act,MrgX1 ag,RGS4 block,MrgX1 antag
O=C(NC(=S)Nc1ccccc1N1CCOCC1)c1ccccc1F,i,i,i,i,i
Cc1cc(C)c(C(=O)COC(=O)c2ccc([N+](=O)[O-])o2)cc1C,-7.5*,i,i,i,i
CCOC(=O)C1CCN(c2ncnc3c2cnn3-c2ccc(Cl)cc2)CC1,i,i,i,i,i
CCC(C)NCCCCOc1cc(C)cc(C(C)C)c1 (configuration not stated),-7.3*,i,i,i,i
Cc1ccc(-c2c(C#N)c(N)nc3c2CCCCC3)o1,i,i,i,i,i
CCc1nc(Nc2ccccc2F)c2oc3ccccc3c2n1,i,8.4*,i,i,i
N#Cc1ccc(N=c2ssnc2Cl)cc1,i,i,31*,i,i
COCC(=O)NNC(=S)Nc1cccc(C)c1C,i,i,i,i,-5.1*
O=C(NC(=S)NNC(=O)c1ccc(Cl)cc1Cl)c1cccnc1,i,i,i,i,i
O=C(CCSc1ccc(Cl)cc1)N1CCN(c2ccc(O)cc2)CC1,-7.2*,i,i,i,i
O=C(NC1CC2CCC1C2)C1COc2ccccc2O1 (configuration not stated),i,i,i,i,i
COc1ccc2c(Cl)c(C(=O)N/N=C3\CCCC(=O)C3)sc2c1,i,i,i,i,-7.4*
N#CC1=C(N)OC2=C(C(=O)CCC2)C1c1ccccc1 (configuration not stated),i,i,i,i,i
CCCCn1c(SCC(=O)Nc2ccc(OC)cc2)nc2ccc(N3CCOCC3)cc2c1=O,i,i,i,i,i
O=C(C[n+]1ccccc1)Nc1ccccc1C(F)(F)F,i,i,i,i,i
CCN(CC)CCOCCOC(=O)C1(c2ccccc2)CCCC1,i,i,i,i,i
Cc1noc(C)c1COc1ccc(C(=O)NCCc2ccccn2)cc1,i,i,i,i,i
Cc1cc(=O)[nH]c(S/C=C/c2ccccc2)n1,i,i,i,i,i
Nc1ccc(-c2nc(-c3ccccc3)nc3ccccc23)cc1,i,i,i,i,i
CC(=O)Nc1ccc(S(=O)(=O)Nc2ccccc2C(=O)N2CCCCC2)cc1,i,i,i,i,i
CCOC(=O)N1CCN(C(=O)c2c[nH]c3ccc(S(=O)(=O)N(C)c4ccccc4C)cc3c2=O)CC1,i,i,i,i,i
Cc1ccc(C2C(C#N)=C(N)SC(N)=C2C#N)c(C)c1,i,i,52*,i,i
